Screening data deposited in PubChem by several laboratories.
Hits are enriched below; roughly 2.4% of the tested compounds scored in any of these assays.
Neddyl block: cullin neddylation inhibition | inhibition, % at 25 µM | 360,000 tested, 0.58% active | P61081+Q13564 | TR-FRET cullin neddylation, biochemical; in the data active = inhibition above about 36%
Rpn11 block: Rpn11 (human) deubiquitinase inhibition; human 26S proteasome, Ub4-pepOG fluorescence polarization; 20S core pre-blocked with epoxomicin; O00487; AID 588493; inhibition, % at 20 µM; 360,000 tested, 0.59% active;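 active = inhibition at 20 µM, scaled to each plate's controls, above about 33%, limit read from the data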
Target sequence (O00487 whole entry, looked up): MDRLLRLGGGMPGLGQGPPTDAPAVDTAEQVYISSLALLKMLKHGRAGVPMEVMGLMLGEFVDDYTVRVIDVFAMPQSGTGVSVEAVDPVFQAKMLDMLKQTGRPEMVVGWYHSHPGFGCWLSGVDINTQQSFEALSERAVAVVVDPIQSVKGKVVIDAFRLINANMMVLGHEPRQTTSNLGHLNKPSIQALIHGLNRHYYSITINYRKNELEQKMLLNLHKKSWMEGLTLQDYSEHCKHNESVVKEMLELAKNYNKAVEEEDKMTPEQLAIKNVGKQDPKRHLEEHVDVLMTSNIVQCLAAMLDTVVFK
TbMetRS inhib: Trypanosoma brucei MetRS inhibition; purified T. brucei MetRS, ATP depletion, Kinase-Glo luminescence; inhibition, % at 11.9 µM; 360,000 tested, 0.4% active;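 active = inhibition above a per-plate cutoff of the control wells' mean inhibition plus 3 SD, cut at about 5.5% in these data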;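 note: 0% = DMSO wells median and 100% = median of wells with control inhibitor compound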
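Test system – parasite MetRS enzyme · Reagent – substrates ATP, L-methionine and bulk Escherichia coli tRNA · Doses – 11.9 µM compound single dose, 0.9% DMSO · Times – 15 min enzyme-compound preincubation, 2 h reaction, 10 min detection, 25 °C · Signal – Kinase-Glo luminescence, ATP depletion format · Controls – DMSO-only wells as low control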
PREPL inhibitor: human PREPL enzyme inhibition; 320,000 tested, 0.68% active; recombinant PREPL, fluorescence polarization activity-based probe; inhibition, % at 5.96 µM; Q4J6C6; AID 2751; in the data active = inhibition above about 43%;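 note: 0% = enzyme with DMSO and 100% = wells lacking enzyme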
HNF4A DNA FP: change in binding of human HNF4 alpha to DNA. HNF4a-FITC DNA binding, fluorescence polarization, 1 h. activity change, % at 10 µM. P41235. 360,000 tested, 0.3% active; in the data active = activity change above about 30%, passing the limit was not always enough
CSN inh: CSN deneddylation inhibition; 360,000 tested, 0.38% active; Q92905; inhibition, % at 12.5 µM; Purified CSN, SCF-Nedd8-OG deneddylation, fluorescence polarization;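 active = pattern-corrected inhibition above about 35%, with an unprinted fluorescence ratio check between 0.5 and 1.5, limit read from the data, passing the limit was not always enough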;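 note: 0% = enzyme with substrate and 100% = substrate without enzyme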
Target sequence (Q92905 whole entry, looked up, one chain of several): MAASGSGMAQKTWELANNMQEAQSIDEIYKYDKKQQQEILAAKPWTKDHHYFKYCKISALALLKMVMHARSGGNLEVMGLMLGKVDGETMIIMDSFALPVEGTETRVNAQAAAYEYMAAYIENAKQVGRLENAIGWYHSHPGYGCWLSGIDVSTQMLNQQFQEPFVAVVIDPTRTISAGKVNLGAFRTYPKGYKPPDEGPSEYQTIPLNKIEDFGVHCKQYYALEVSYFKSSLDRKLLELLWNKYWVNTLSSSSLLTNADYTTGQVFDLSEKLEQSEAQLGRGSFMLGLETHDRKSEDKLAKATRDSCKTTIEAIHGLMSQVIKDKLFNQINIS
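Assay system: HEK293T-derived human Csn5 enzyme; quantity: 0.24 nM enzyme; medium: Tris/NaCl/DTT buffer, pH 7.5; also added: substrate SCFSkp2-Nedd8OG, 10 nM; doses: 12.5 µM compound; schedule: 90 min reaction at room temperature; signal: FP; read-out: % inhibition of substrate cleavage by Csn5; benchmarks: substrate-only high control, full reaction low control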
Neddyl inh conf: confirmation of human cullin neddylation inhibitors. shares compounds with Neddyl block. TR-FRET cullin neddylation biochemical assay. calls only at 25 µM. 1,800 tested, 13% active. AID 652217; in the data active = inhibition above about 40%;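 note: neddylation substrate is the cullin 1 ring ligase complex with SKP2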
Active calls of the source: *; i = inactive; . = no result shown; + = active, no number.

SMILES	Neddyl block	Rpn11 block	TbMetRS inhib	PREPL inhibitor	HNF4A DNA FP	CSN inh	Neddyl inh conf
CC1CCN(C(=O)CCNC(=O)Cn2cnc3sc4c(c3c2=O)CCCC4)CC1	-6.0	-8.5	-0.8	17.5	0.7	124.8*	.
CCn1c(SCc2ccccc2)nc2c1c(=O)[nH]c(=O)n2C	0.8	0.3	1.0	10.7	5.2	4.4	.
Cn1nc(C(F)(F)F)c(-c2cccc(C(F)(F)F)c2)c1NC(=O)c1nccnc1C(=O)O	0.6	14.6	-0.3	-4.6	0.4	-1.4	.
COc1ccc(-c2cc(C(=O)NNC(=O)c3csc(N4CCOCC4)n3)c3ccccc3n2)cc1	42.4*	18.2	-0.3	2.8	-2.9	-1.0	i
NNc1nc2c(-c3ccc(Cl)cc3)nnn2c2ccccc12	.	.	-0.7	11.9	39.2*	27.1	.
COc1ccc(NC(=O)Cn2c(C)cc(=O)c3ccccc32)cc1	-14.5	-1.7	0.0	-3.5	0.1	0.5	.
O=C1/C(=C\c2ccc(O)cc2)SC(=S)N1Cc1ccccc1	-17.5	.	-1.0	-11.3	93.9*	95.8	.
COCc1c(C(=O)N/N=C(/C)c2cccs2)nnn1-c1nonc1N	43.8*	-1.4	-0.2	-1.4	5.1	2.6	i
CC(=O)Nc1ccc(NC(=O)CSc2ccc(C(F)(F)F)cc2[N+](=O)[O-])cc1	-11.9	1.4	-1.5	3.5	2.2	-4.7	.
Cc1ccc(C(O)c2ncc(-c3cccc4ccccc34)[nH]2)cc1F (stereo unspecified)	42.1*	-5.5	0.2	.	-5.4	6.3	i
Cc1cc(C)cc(C(O)c2ncc(-c3ccccc3C)[nH]2)c1 (stereo unspecified)	0.1	-8.4	0.5	.	3.8	-8.9	.
CCOC(=O)[C@]12CCC=C1N(Cc1ccc(Cl)cc1Cl)C(=O)[C@H](CC(=O)NCc1ccc(OC)c(OC)c1)C2	2.7	.	-0.7	.	2.0	-0.1	.
CN1CCOc2c1cnn(CCO)c2=O	39.5*	0.4	-0.6	.	-1.5	1.1	i
Cc1cccc(C(=O)NC2CCN(C(=S)NCc3ccco3)CC2)c1	-1.4	-9.3	-0.6	17.9	1.7	4.8	.
Cn1c2ccccc2c(=O)c2c(=O)n(-c3ccccc3)c(C3CCCCC3)nc21	-66.3	2.9	-0.9	12.4	0.7	23.0	.
C/C(=N\NC(=O)c1ccc(CSc2cccc3cccnc23)cc1)C1CCCCC1	43.3*	-1.7	-1.6	4.2	3.1	-5.6	i
C=CCc1c(C)c(C#N)c2nc3ccccc3n2c1NCCN(C)C	42.9*	1.2	1.0	18.5	1.1	5.3	.
COCCCNC(=S)N/N=C/c1ccc(O)cc1O	9.3	-4.2	-0.4	-3.7	-2.4	0.8	.
CCSC1=N/C(=C\c2ccc(-c3ccccc3[N+](=O)[O-])o2)C(=O)S1	-4.6	-141.8	-0.8	11.7	-18.3	-46.9	.
COc1cccc(C(C)(O)c2nc(-c3cccc(C#N)c3)cs2)c1 (stereo unspecified)	-6.5	4.3	-0.3	.	0.0	0.9	.
COc1ccccc1NS(=O)(=O)c1ccc(C)c(C(=O)NCC(c2cccs2)N2CCOCC2)c1 (stereo unspecified)	2.8	-2.6	-0.2	.	-1.0	-0.4	.
O=C1c2ccccc2-c2n[nH]c3cccc1c23	42.2*	-87.5	0.1	.	-54.3	-16.1	.
Cc1cc(C(=O)NCC(C)C)c2ccccc2n1	-2.8	1.8	-0.3	15.8	3.5	-2.5	.
Cc1ccc(S(=O)(=O)N(C)C[C@H]2OCCCC[C@@H](C)Oc3ccc(NC(=O)Cc4ccccc4)cc3C(=O)N([C@H](C)CO)C[C@@H]2C)cc1	-14.4	-0.6	-1.3	.	2.3	1.9	.
Cc1cccc(C)c1NC(=O)CSc1nnc(C)n1CC1CCCO1 (stereo unspecified)	0.6	0.0	-0.6	-2.6	115.2*	0.2	.
SMILES	Neddyl block	Rpn11 block	TbMetRS inhib	PREPL inhibitor	HNF4A DNA FP	CSN inh	Neddyl inh conf
CCc1ccc(-c2csc(NC(=O)C3CC(=O)N(c4ccc5c(c4)OCCO5)C3)n2)cc1 (stereo unspecified)	53.0*	17.0	-0.8	6.5	0.2	3.1	i
CCc1ccc(NC(=O)/C(C#N)=C/c2cc3ccc(C)cc3nc2N2CCOCC2)cc1	-43.4	.	1.1	-5.6	33.9	29.7	.
COc1ccc(S(=O)(=O)Nc2ccc3c(c2)C(=O)N([C@H](C)CO)C[C@H](C)[C@@H](CN(C)C(=O)NC2CCCCC2)O3)cc1	-2.9	-5.0	-0.3	10.6	4.0	2.2	.
Cc1cccc(NS(=O)(=O)c2cccc(C(=O)NCC(c3ccc(F)cc3)N3CCOCC3)c2)c1 (stereo unspecified)	-28.1	3.5	-0.4	.	-0.1	1.5	.
NC(=O)C1CCN(C(=O)c2ccc3nc(-c4ccccc4)c(-c4ccccc4)nc3c2)CC1	55.5*	1.2	-0.8	-2.1	-2.1	-0.8	.
Nc1ncnc2c1ncn2[C@@H]1O[C@H](CNCc2ccc(-n3cccn3)cc2)[C@@H](O)[C@H]1O	-3.2	2.9	-1.2	5.7	-3.6	0.6	.
OC1CCCN(Cc2c3ccccc3cc3ccccc23)C1 (stereo unspecified)	49.7*	-5.2	-0.7	28.5	-7.3	1.4	+
Cc1ccc(C)c(S(=O)(=O)N2CCN(C(=O)CCc3c[nH]c4ccccc34)CC2)c1	8.9	3.6	-0.1	34.9	-2.3	0.9	.
NC(=Nc1c([N+](=O)[O-])cnc2ccccc12)N1CCOCC1	-51.5	5.1	-1.3	.	-1.5	-1.2	.
CN(c1ccc(OC(=O)c2ccc(-n3cncn3)c([N+](=O)[O-])c2)cc1)S(=O)(=O)c1ccccc1	-1.3	-4.1	4.7	-0.7	2.4	-5.4	.
COc1ccc(-c2nn(-c3ccccc3)cc2CO)cc1OC	39.0*	3.4	0.1	5.2	-0.8	-3.6	i
C[C@@H]1CN([C@@H](C)CO)S(=O)(=O)c2ccc(-c3ccccc3)cc2O[C@@H]1CN(C)Cc1ccccc1C(=O)O	3.0	-5.0	-1.2	.	-3.0	-2.5	.
CCOC(=O)Cn1nc(-c2ccc(Cl)cc2)ccc1=O	-10.8	-10.7	0.3	14.4	-0.5	1.7	.
CCCc1c(O)c2ccccc2[nH]c1=O	37.6*	-5.1	0.1	8.2	-0.3	-2.9	i
COc1cccc(/C=C/C(=O)OCC(=O)c2ccc[nH]2)c1	40.2*	-1.5	0.1	.	-3.0	2.9	i
CCOc1ccccc1N(C(=O)c1snc(C(N)=O)c1N)C(C(=O)NCCC(C)C)c1ccco1 (stereo unspecified)	44.3*	1.0	-0.2	7.0	-2.4	4.9	i
Cc1ccc(C(=O)N/C(=C\c2ccccc2)C(=O)NCCN2CCOCC2)cc1	-8.5	2.5	-0.1	-4.9	1.1	-4.3	.
COc1cc(-c2nc(C(=O)NCC3CCCO3)cc3c2[nH]c2ccccc23)cc(OC)c1OC (stereo unspecified)	44.3*	-0.8	-1.1	18.9	4.3	4.7	.
COc1ccc(O)c(C(=O)c2cc(C#N)c(=O)n(Cc3ccccc3)c2)c1	-18.0	4.9	-0.4	-44.1	0.4	-10.3	.
CCOC(=O)CC(NC(=O)CCS(=O)(=O)c1ccc2c(c1)n(C)c(=O)c(=O)n2C)c1ccc(C)cc1 (stereo unspecified)	36.1	-4.2	-0.2	5.3	7.0	5.4	.
Cc1ccn2cc(C(=O)Nc3nnc(C)s3)nc2c1	40.5*	4.6	0.0	-8.9	-0.4	1.3	i
